Reference: ChEMBL document CHEMBL1765049, “Inhibitory properties of 2-substituent-1H-benzimidazole-4-carboxamide derivatives against enteroviruses” (Bioorg Med Chem, 2011)

Experiments:
[1] = Selectivity index, ratio of TC50 for african green monkey Vero cells to IC50 for Coxsackievirus B3; assay type: toxicity, cell-based; conditions: read-out: Selectivity Index
Procedure, shortened: (§1)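 Selectivity index is calculated as TC50 in Vero cells divided by the antiviral IC50 against the named enterovirus. Both values come from the same Vero cytopathic-effect assay, with compounds dissolved in DMSO and diluted in medium.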

Coxsackievirus B3 = assay: Antiviral activity against Coxsackievirus B3 infected in african green monkey Vero cells assessed as inhibition of viral growth after 24 hrs by Reed-Muench method; assay type: functional, organism-based; conditions: Enterovirus B
Procedure, shortened: (§2)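 Vero cells were seeded and after 24 h exposed to virus for 2 h. Compounds were then added after being dissolved in DMSO and diluted in culture medium. Cell-control and virus-control wells were run alongside. Cytopathic effect was scored once the virus wells exceeded grade 4. The 50% inhibitory concentration of virus growth was calculated by the Reed–Muench method.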

Coxsackievirus A16 = assay: Antiviral activity against Coxsackievirus A16 infected in african green monkey Vero cells assessed as inhibition of viral growth after 24 hrs by Reed-Muench method; assay type: functional, cell-based; procedure, shortened: as §2
[2] = (§3) Cytotoxicity against african green monkey Vero cells; assay type: cell-based; conditions: chlorocebus sabaeus, Vero cells; read-out: TC50 (the source's name)
Procedure, shortened: (§4)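 TC50 is the compound concentration killing 50% of Vero cells (inhibiting cell growth by 50%). Compounds were dissolved in DMSO and diluted in medium, then added to seeded Vero cells. Cell wells were examined when cytopathic effect in virus-infected control wells exceeded grade 4.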

[3] = Selectivity index, ratio of TC50 for african green monkey Vero cells to IC50 for Coxsackievirus A16; assay type: toxicity, cell-based; conditions: read-out: Selectivity Index; procedure, shortened: as §1
Enterovirus A71 [4] = assay: Antiviral activity against Human enterovirus 71 infected in african green monkey Vero cells assessed as inhibition of viral growth after 48 hrs by Reed-Muench method; assay type: functional, organism-based; conditions: Enterovirus A; procedure, shortened: as §2
[5] = Selectivity index, ratio of TC50 for african green monkey Vero cells to IC50 for Human enterovirus 71; assay type: toxicity, cell-based; conditions: read-out: Selectivity Index; procedure, shortened: as §1
Enterovirus A71 [6] = assay: Antiviral activity against Human enterovirus 71 infected in african green monkey Vero cells assessed as inhibition of viral growth after 24 hrs by Reed-Muench method; assay type: functional, organism-based; conditions: Enterovirus A; procedure, shortened: as §2
Coxsackievirus B6 = assay: Antiviral activity against Coxsackievirus B6 infected in african green monkey Vero cells assessed as inhibition of viral growth after 24 hrs by Reed-Muench method; assay type: functional, organism-based; conditions: Enterovirus B; procedure, shortened: as §2
[7] = Selectivity index, ratio of TC50 for african green monkey Vero cells to IC50 for Coxsackievirus B6; assay type: toxicity, cell-based; conditions: read-out: Selectivity Index; procedure, shortened: as §1
Vero = assay: as §3; assay type: cell-based; conditions: chlorocebus sabaeus, vero; procedure, shortened: as §4
[8] = Enterovirus A, Vero, 24 h, read-out: IC50

| SMILES | selectivity ratio [1] | IC50 (Coxsackievirus B3) [µM] | IC50 (Coxsackievirus A16; [8]) [µM] | CC50 [2] [µM] | selectivity ratio [3] | IC50 (Enterovirus A71 [4]) [µM] | selectivity ratio [5] | IC50 (Enterovirus A71 [6]) [µM] | IC50 (Coxsackievirus B6) [µM] | selectivity ratio [7] | IC50 (Coxsackievirus A16; vero) | TC50 (Vero) |
| --- | --- | --- | --- | --- | --- | --- | --- | --- | --- | --- | --- | --- |
| COc1ccc(-c2nc3c(C(=O)Nc4ccccc4F)cccc3[nH]2)cc1OC | 7 | 3.5 | 3.5 | 24.5 | 7 |  |  |  |  |  |  |  |
| O=C(N[C@H](CO)[C@H](O)c1ccc([N+](=O)[O-])cc1)c1cccc2[nH]c(-c3ccccn3)nc12 | 328 | 4.06 |  | 1330 |  | 4.06 | 328 |  |  |  |  |  |
| Cc1csc(NC(=O)c2cccc3[nH]c(-c4ccccn4)nc23)n1 | 10 | 1.76 |  | 17.7 |  |  |  |  |  |  |  |  |
| O=C(N[C@H](CO)[C@H](O)c1ccc([N+](=O)[O-])cc1)c1cccc2[nH]c(-c3cccnc3)nc12 | 5.2 | 28.6 |  | 148 |  |  |  |  |  |  |  |  |
| Cc1csc(NC(=O)c2cccc3[nH]c(-c4cccnc4)nc23)n1 | 6.8 | 16.2 |  | 111 |  |  |  |  |  |  |  |  |
| O=C(N[C@H](CO)[C@H](O)c1ccc([N+](=O)[O-])cc1)c1cccc2[nH]c(-c3ccncc3)nc12 | 4.1 | 30.2 |  | 123 |  |  |  |  |  |  |  |  |
| Cc1csc(NC(=O)c2cccc3[nH]c(-c4ccncc4)nc23)n1 | 5.2 | 21.3 |  | 111 |  |  |  |  |  |  |  |  |
| O=C(Nc1ccccc1F)c1cccc2[nH]c(-c3ccco3)nc12 | 7.5 | 3.3 |  | 25 |  |  |  |  |  |  |  |  |
| O=C(N[C@H](CO)[C@H](O)c1ccc([N+](=O)[O-])cc1)c1cccc2[nH]c(-c3ccco3)nc12 | 4 | 37.7 |  | 152 |  |  |  |  |  |  |  |  |
| C[C@@H](NC(=O)c1cccc2[nH]c(-c3ccco3)nc12)[C@H](O)c1ccc(Cl)cc1 | 12.1 | 13.4 |  | 162 |  |  |  |  |  |  |  |  |
| O=C(Nc1ccccc1F)c1cccc2[nH]c(-c3ccc([N+](=O)[O-])o3)nc12 | 3 | 25.3 |  | 75.9 |  |  |  |  |  |  |  |  |
| O=C(N[C@H](CO)[C@H](O)c1ccc([N+](=O)[O-])cc1)c1cccc2[nH]c(-c3ccc([N+](=O)[O-])o3)nc12 | 3 | 22.9 |  | 68.7 |  |  |  |  |  |  |  |  |
| C[C@@H](NC(=O)c1cccc2[nH]c(-c3ccc([N+](=O)[O-])o3)nc12)[C@H](O)c1ccc(Cl)cc1 | 3 | 16.2 |  | 48.6 |  |  |  |  |  |  |  |  |
| COc1ccc(-c2nc3c(C(=O)NCCCO)cccc3[nH]2)cc1OC | 2.7 | 17.2 | 20.9 | 46 | 2.1 |  | 2.7 | 20.9 | 12.1 | 3.6 |  |  |
| CCC(CC)NC(=O)c1cccc2[nH]c(-c3ccc(OC)c(OC)c3)nc12 | 3 | 0.7 | 0.736 | 2.23 | 3 |  | 3 | 0.736 | 0.736 | 3 |  |  |
| COc1ccc(-c2nc3c(C(=O)Nc4cnc(Cl)cn4)cccc3[nH]2)cc1OC | 4.3 | 18.4 | 18.1 | 78.3 | 4.3 |  | 4.3 | 18.1 | 18.1 | 4.3 |  |  |
| COc1ccc(-c2nc3c(C(=O)Nc4ccccc4F)cccc3[nH]2)c(OC)c1OC | 3.9 | 9.8 | 16.9 | 37.8 | 3 |  |  |  |  |  |  |  |
| COc1ccc(-c2nc3c(C(=O)N[C@H](CO)[C@H](O)c4ccc([N+](=O)[O-])cc4)cccc3[nH]2)c(OC)c1OC | 2 | 4.73 | 4.73 | 9.85 | 2.1 |  | 2.7 | 3.68 | 4.73 | 2.1 |  |  |
| COc1ccc(-c2nc3c(C(=O)NCCCO)cccc3[nH]2)c(OC)c1OC | 2.1 | 19.5 | 19.2 | 40 | 2.1 |  | 2.7 | 14.9 | 19.2 | 2.7 |  |  |
| CCC(CC)NC(=O)c1cccc2[nH]c(-c3ccc(OC)c(OC)c3OC)nc12 | 1.7 | 18.7 | 18.7 | 32.3 | 1.7 |  | 1.73 | 18.7 | 18.7 | 1.7 |  |  |
| COc1ccc(-c2nc3c(C(=O)Nc4cnc(Cl)cn4)cccc3[nH]2)c(OC)c1OC | 3.8 | 17.4 | 16.9 | 65.2 | 3.9 |  | 3.9 | 16.9 | 16.9 | 3.9 |  |  |

| SMILES | selectivity ratio [1] | IC50 (Coxsackievirus B3) [µM] | IC50 (Coxsackievirus A16; [8]) [µM] | CC50 [2] [µM] | selectivity ratio [3] | IC50 (Enterovirus A71 [4]) [µM] | selectivity ratio [5] | IC50 (Enterovirus A71 [6]) [µM] | IC50 (Coxsackievirus B6) [µM] | selectivity ratio [7] | IC50 (Coxsackievirus A16; vero) | TC50 (Vero) |
| --- | --- | --- | --- | --- | --- | --- | --- | --- | --- | --- | --- | --- |
| COc1ccc(-c2nc3c(C(=O)Nc4nc5ccccc5[nH]4)cccc3[nH]2)c(OC)c1OC | 1.7 | 16.9 | 16.7 | 29 | 1.7 |  | 1.7 | 16.7 | 16.7 | 1.7 |  |  |
| COc1ccc(-c2nc3c(C(=O)N[C@H](CO)[C@H](O)c4ccc([N+](=O)[O-])cc4)cccc3[nH]2)cc1OC |  |  | 8.37 | 14.5 | 1.7 |  |  |  |  |  |  |  |
| COc1ccc(-c2nc3c(C(=O)Nc4c[nH]cn4)cccc3[nH]2)cc1OC |  |  | 102 | 306 | 3 |  |  |  |  |  |  |  |
| COc1ccc(-c2nc3c(C(=O)Nc4ncc[nH]4)cccc3[nH]2)cc1OC |  |  |  |  |  |  |  |  |  |  | Not Active | Not Active |
| COc1ccc(-c2nc3c(C(=O)Nc4nc(C#N)c(C#N)[nH]4)cccc3[nH]2)cc1OC |  |  | 9.98 | 43.1 | 4.3 |  |  |  |  |  |  |  |
| COc1ccc(-c2nc3c(C(=O)Nc4cnccn4)cccc3[nH]2)cc1OC |  |  | 32.9 | 98.8 | 3 |  |  |  |  |  |  |  |
| COc1ccc(-c2nc3c(C(=O)Nc4nc5ccccc5[nH]4)cccc3[nH]2)cc1OC |  |  | 9.98 | 51.8 | 5.2 |  |  |  |  |  |  |  |
| COc1ccc(-c2nc3c(C(=O)Nc4ncccc4O)cccc3[nH]2)cc1OC |  |  | 31.7 | 164 | 5.2 |  |  |  |  |  |  |  |
| O=C(Nc1ccccc1F)c1cccc2[nH]c(-c3ccncc3)nc12 | 3 | 37.2 |  | 111 |  |  |  |  |  |  |  |  |
| O=C(Nc1ccccc1)c1cccc2[nH]c(-c3cccnc3)nc12 | 9.2 | 3.72 |  | 34.2 |  |  |  |  |  |  |  |  |
| NC(=O)c1cccc2[nH]c(-c3cccnc3)nc12 | 3 | 26 |  | 77.7 |  |  |  |  |  |  |  |  |
| O=C(Nc1ccccc1)c1cccc2[nH]c(-c3ccccn3)nc12 | 38.9 | 0.459 |  | 17.9 |  |  |  |  |  |  |  |  |
| O=C(NCCO)c1cccc2[nH]c(-c3ccncc3)nc12 |  |  |  | 498 |  |  |  |  |  |  |  |  |
| O=C(Nc1ccccc1F)c1cccc2[nH]c(-c3cccnc3)nc12 | 3.2 | 9.73 |  | 54.7 |  |  |  |  |  |  |  |  |
| O=C(NCCO)c1cccc2[nH]c(-c3cccnc3)nc12 | 7.5 | 90.7 |  | 682 |  |  |  |  |  |  |  |  |
| NC(=O)c1cccc2[nH]c(-c3ccccn3)nc12 | 7.3 | 30.6 |  | 224 |  |  |  |  |  |  |  |  |
| O=C(Nc1ccccc1)c1cccc2[nH]c(-c3ccncc3)nc12 | 4 | 12.3 |  | 49.8 |  |  |  |  |  |  |  |  |
| O=C(NCCO)c1cccc2[nH]c(-c3ccccn3)nc12 | 4.3 | 131 |  | 568 |  |  |  |  |  |  |  |  |
| O=C(Nc1ccccc1F)c1cccc2[nH]c(-c3ccccn3)nc12 | 28.4 | 1.63 |  | 54.7 |  |  |  |  |  |  |  |  |
| NC(=O)c1ncn([C@@H]2O[C@H](CO)[C@@H](O)[C@H]2O)n1 [RIBAVIRIN] |  | 1690 | 4090 | 8190 |  |  |  | 2340 | 910 |  |  |  |
